Converted amounts (≈) assume the structure as drawn.
Test system: NCI-H522
Test: Cytotoxicity against human NCI-H522 cells assessed as growth inhibition at 10 uM after 48 hrs by SRB assay
Type: functional
Conditions: NCI-H522, 48 h, read-out: GI
How it was run: (§1)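 NCI-60 one-dose primary screen run by the NCI Drug Evaluation Branch across the full 60-line panel. Single high-dose treatment with 48 h continuous drug exposure. Cell growth estimated by sulforhodamine B protein staining. Results given as percent growth of treated cells and expressed as percentage growth inhibition.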

With `CCOC(=O)c1sc(NC(=O)Nc2ccccc2)nc1C` as the molecule, how does the inhibition of growth at 10 µM read?
Its inhibition of growth at 10 µM is 2.64%.

Test system: Pseudomonas aeruginosa
Test: Bactericidal activity against Pseudomonas aeruginosa ATCC 27853 after 18 hrs
Type: functional
Conditions: ATCC 27853, 18 h
How it was run: (§2)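 Continuation of the broth-dilution MIC test. A loopful from each tube without visible growth spread on a quarter of a Mueller-Hinton agar plate and incubated 18 h. Lowest concentration giving no growth on subculture taken as the MBC.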

With `CCOC(=O)c1sc(NC(=O)Nc2ccccc2)nc1C` as the molecule, how does the MBC read?
The MBC was 100 µg/mL (≈ 327 µM).

Test system: Escherichia coli
Test: Antibacterial activity against Escherichia coli ATCC 25922 assessed as growth inhibition at 1 mg/mL after 24 hrs by agar-cup diffusion method
Type: functional
Conditions: ATCC 25922, 24 h, read-out: DIZ
How it was run: (§3)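 Agar-cup diffusion: 1 mL of 6 h broth culture seeded per 100 mL molten sterile agar at 45 °C and poured into plates. 8 mm cups cut, each filled with 0.1 mL of 1 mg/mL test solution. Incubated 37 °C for 24 h, 48 h for C. albicans. DMSO control per organism. Inhibition zone diameter in mm, mean of three measurements.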

With `CCOC(=O)c1sc(NC(=O)Nc2ccccc2)nc1C` as the molecule, how does the zone of inhibition at 1000 µg/mL read?
The zone of inhibition at 1000 µg/mL was over 13 mm.

Test system: HT-29
Test: Cytotoxicity against human HT-29 cells assessed as growth inhibition at 10 uM after 48 hrs by SRB assay
Type: functional
Conditions: HT-29, 48 h, read-out: GI
How it was run: as §1

With `CCOC(=O)c1sc(NC(=O)Nc2ccccc2)nc1C` as the molecule, how does the inhibition of growth at 10 µM read?
The inhibition of growth at 10 µM was 24.1%.

Test system: Escherichia coli
Test: Antibacterial activity against Escherichia coli ATCC 25922 assessed as growth inhibition after 48 hrs by two-fold serial dilution assay
Type: functional
Conditions: ATCC 25922, 48 h
How it was run: (§4)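 Twofold serial broth dilution run on compounds giving inhibition zones of 13 mm or more. Organisms pre-grown in suitable broth at 37 °C, 24 h for bacteria and 48 h for fungi. Dilution series 200, 100, 50, 25, 12.5, 6.25. Each 5 mL tube inoculated with 0.1 mL and incubated 37 °C for 48 h. Tubes scored for presence or absence of growth.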

With `CCOC(=O)c1sc(NC(=O)Nc2ccccc2)nc1C` as the molecule, how does the MIC read?
The MIC was 25 µg/mL (≈ 81.9 µM).

Test system: SK-MEL-2
Test: Cytotoxicity against human SK-MEL-2 cells assessed as growth inhibition at 10 uM after 48 hrs by SRB assay
Type: functional
Conditions: SK-MEL-2, 48 h, read-out: GI
How it was run: as §1

With `CCOC(=O)c1sc(NC(=O)Nc2ccccc2)nc1C` as the molecule, how does the inhibition of growth at 10 µM read?
The inhibition of growth at 10 µM was 77.6%.

Test system: not listed separately
Test: Cytotoxicity against human UO31 cells assessed as growth inhibition at 10 uM after 48 hrs by SRB assay
Type: functional
Conditions: UO-31, 48 h, read-out: GI
How it was run: as §1

For `CCOC(=O)c1sc(NC(=O)Nc2ccccc2)nc1C`, which inhibition of growth at 10 µM is on record?
Its inhibition of growth at 10 µM is 16.1%.

Test system: Bacillus spizizenii
Test: Antibacterial activity against Bacillus subtilis ATCC 6633 assessed as growth inhibition after 48 hrs by two-fold serial dilution assay
Type: functional
Conditions: ATCC 6633, 48 h
How it was run: as §4

Which MIC does the source give for `CCOC(=O)c1sc(NC(=O)Nc2ccccc2)nc1C` here?
The MIC was 50 µg/mL (≈ 164 µM).

Test system: RPMI-8226
Test: Cytotoxicity against human RPMI8226 cells assessed as growth inhibition at 10 uM after 48 hrs by SRB assay
Type: functional
Conditions: RPMI-8226, 48 h, read-out: GI
How it was run: as §1

With `CCOC(=O)c1sc(NC(=O)Nc2ccccc2)nc1C` as the molecule, how does the inhibition of growth at 10 µM read?
Its inhibition of growth at 10 µM is 22.8%.

Test system: Bacillus spizizenii
Test: Antibacterial activity against Bacillus subtilis ATCC 6633 assessed as growth inhibition at 1 mg/mL after 24 hrs by agar-cup diffusion method
Type: functional
Conditions: ATCC 6633, 24 h, read-out: DIZ
How it was run: as §3

With `CCOC(=O)c1sc(NC(=O)Nc2ccccc2)nc1C` as the molecule, how does the zone of inhibition at 1000 µg/mL read?
The zone of inhibition at 1000 µg/mL was over 13 mm.

Test system: T47D
Test: Cytotoxicity against human T47D cells assessed as growth inhibition at 10 uM after 48 hrs by SRB assay
Type: functional
Conditions: read-out: GI
How it was run: as §1

For `CCOC(=O)c1sc(NC(=O)Nc2ccccc2)nc1C`, which inhibition of growth at 10 µM is on record?
The inhibition of growth at 10 µM was 12.6%.

Test system: HOP-92
Test: Cytotoxicity against human HOP92 cells assessed as growth inhibition at 10 uM after 48 hrs by SRB assay
Type: functional
Conditions: HOP-92, 48 h, read-out: GI
How it was run: as §1

Which inhibition of growth at 10 µM does the source give for `CCOC(=O)c1sc(NC(=O)Nc2ccccc2)nc1C` here?
The inhibition of growth at 10 µM was 64.2%.

Test system: Staphylococcus aureus
Test: Antibacterial activity against Staphylococcus aureus ATCC 6538 assessed as growth inhibition after 48 hrs by two-fold serial dilution assay
Type: functional
Conditions: ATCC 6538, 48 h
How it was run: as §4

With `CCOC(=O)c1sc(NC(=O)Nc2ccccc2)nc1C` as the molecule, how does the MIC read?
Its MIC is 25 µg/mL (≈ 81.9 µM).

Test system: MOLT-4
Test: Cytotoxicity against human MOLT4 cells assessed as growth inhibition at 10 uM after 48 hrs by SRB assay
Type: functional
Conditions: MOLT-4, 48 h, read-out: GI
How it was run: as §1

Which inhibition of growth at 10 µM does the source give for `CCOC(=O)c1sc(NC(=O)Nc2ccccc2)nc1C` here?
The inhibition of growth at 10 µM was 23.7%.

Test system: Escherichia coli
Test: Bactericidal activity against Escherichia coli ATCC 25922 after 18 hrs
Type: functional
Conditions: ATCC 25922, 18 h
How it was run: as §2

With `CCOC(=O)c1sc(NC(=O)Nc2ccccc2)nc1C` as the molecule, how does the MBC read?
Its MBC is 25 µg/mL (≈ 81.9 µM).

Test system: Staphylococcus aureus
Test: Bactericidal activity against Staphylococcus aureus ATCC 6538 after 18 hrs
Type: functional
Conditions: ATCC 6538, 18 h
How it was run: as §2

For `CCOC(=O)c1sc(NC(=O)Nc2ccccc2)nc1C`, which MBC is on record?
Its MBC is 25 µg/mL (≈ 81.9 µM).

Test system: MDA-MB-468
Test: Cytotoxicity against human MDA-MB-468 cells assessed as growth inhibition at 10 uM after 48 hrs by SRB assay
Type: functional
Conditions: MDA-MB-468, 48 h, read-out: GI
How it was run: as §1

Which inhibition of growth at 10 µM does the source give for `CCOC(=O)c1sc(NC(=O)Nc2ccccc2)nc1C` here?
The inhibition of growth at 10 µM was 18.4%.

Test system: not listed separately
Test: Cytotoxicity against human NCI-ADR-RES cells assessed as growth inhibition at 10 uM after 48 hrs by SRB assay
Type: functional
Conditions: read-out: GI
How it was run: as §1

For `CCOC(=O)c1sc(NC(=O)Nc2ccccc2)nc1C`, which inhibition of growth at 10 µM is on record?
The inhibition of growth at 10 µM was 13.9%.

Test system: SF-268
Test: Cytotoxicity against human SF268 cells assessed as growth inhibition at 10 uM after 48 hrs by SRB assay
Type: functional
Conditions: SF-268, 48 h, read-out: GI
How it was run: as §1

For `CCOC(=O)c1sc(NC(=O)Nc2ccccc2)nc1C`, which inhibition of growth at 10 µM is on record?
Its inhibition of growth at 10 µM is 4.88%.

Test system: PC-3
Test: Cytotoxicity against human PC3 cells assessed as growth inhibition at 10 uM after 48 hrs by SRB assay
Type: functional
Conditions: PC-3, 48 h, read-out: GI
How it was run: as §1

For `CCOC(=O)c1sc(NC(=O)Nc2ccccc2)nc1C`, which inhibition of growth at 10 µM is on record?
Its inhibition of growth at 10 µM is 4.18%.

Test system: Staphylococcus aureus
Test: Antibacterial activity against Staphylococcus aureus ATCC 6538 assessed as growth inhibition at 1 mg/mL after 24 hrs by agar-cup diffusion method
Type: functional
Conditions: ATCC 6538, 24 h, read-out: DIZ
How it was run: as §3

With `CCOC(=O)c1sc(NC(=O)Nc2ccccc2)nc1C` as the molecule, how does the zone of inhibition at 1000 µg/mL read?
The zone of inhibition at 1000 µg/mL was over 13 mm.

Test system: IGROV-1
Test: Cytotoxicity against human IGROV1 cells assessed as growth inhibition at 10 uM after 48 hrs by SRB assay
Type: functional
Conditions: IGROV-1, 48 h, read-out: GI
How it was run: as §1

For `CCOC(=O)c1sc(NC(=O)Nc2ccccc2)nc1C`, which inhibition of growth at 10 µM is on record?
Its inhibition of growth at 10 µM is 72.9%.

Test system: Pseudomonas aeruginosa
Test: Antibacterial activity against Pseudomonas aeruginosa ATCC 27853 assessed as growth inhibition after 48 hrs by two-fold serial dilution assay
Type: functional
Conditions: ATCC 27853, 48 h
How it was run: as §4

With `CCOC(=O)c1sc(NC(=O)Nc2ccccc2)nc1C` as the molecule, how does the MIC read?
Its MIC is 50 µg/mL (≈ 164 µM).

Test system: CCRF-CEM
Test: Cytotoxicity against human CCRF-CEM cells assessed as growth inhibition at 10 uM after 48 hrs by SRB assay
Type: functional
Conditions: read-out: GI
How it was run: as §1

Which inhibition of growth at 10 µM does the source give for `CCOC(=O)c1sc(NC(=O)Nc2ccccc2)nc1C` here?
Its inhibition of growth at 10 µM is 22%.

Test system: UACC-62
Test: Cytotoxicity against human UACC62 cells assessed as growth inhibition at 10 uM after 48 hrs by SRB assay
Type: functional
Conditions: UACC-62, 48 h, read-out: GI
How it was run: as §1

Which inhibition of growth at 10 µM does the source give for `CCOC(=O)c1sc(NC(=O)Nc2ccccc2)nc1C` here?
Its inhibition of growth at 10 µM is 20%.

Test system: SNB-75
Test: Cytotoxicity against human SNB75 cells assessed as growth inhibition at 10 uM after 48 hrs by SRB assay
Type: functional
Conditions: SNB-75, 48 h, read-out: GI
How it was run: as §1

Which inhibition of growth at 10 µM does the source give for `CCOC(=O)c1sc(NC(=O)Nc2ccccc2)nc1C` here?
Its inhibition of growth at 10 µM is 47.2%.

Test system: HCC 2998
Test: Cytotoxicity against human HCC2998 cells assessed as growth inhibition at 10 uM after 48 hrs by SRB assay
Type: functional
Conditions: HCC 2998, 48 h, read-out: GI
How it was run: as §1

Which inhibition of growth at 10 µM does the source give for `CCOC(=O)c1sc(NC(=O)Nc2ccccc2)nc1C` here?
Its inhibition of growth at 10 µM is 27.4%.

Test system: Bacillus spizizenii
Test: Bactericidal activity against Bacillus subtilis ATCC 6633 after 18 hrs
Type: functional
Conditions: ATCC 6633, 18 h
How it was run: as §2

Which MBC does the source give for `CCOC(=O)c1sc(NC(=O)Nc2ccccc2)nc1C` here?
The MBC was 50 µg/mL (≈ 164 µM).

Test system: NCI-H322M
Test: Cytotoxicity against human NCI-H322M cells assessed as growth inhibition at 10 uM after 48 hrs by SRB assay
Type: functional
Conditions: read-out: GI
How it was run: as §1

For `CCOC(=O)c1sc(NC(=O)Nc2ccccc2)nc1C`, which inhibition of growth at 10 µM is on record?
The inhibition of growth at 10 µM was under 10%.

Test system: Pseudomonas aeruginosa
Test: Antibacterial activity against Pseudomonas aeruginosa ATCC 27853 assessed as growth inhibition at 1 mg/mL after 24 hrs by agar-cup diffusion method
Type: functional
Conditions: ATCC 27853, 24 h, read-out: DIZ
How it was run: as §3

For `CCOC(=O)c1sc(NC(=O)Nc2ccccc2)nc1C`, which zone of inhibition at 1000 µg/mL is on record?
The zone of inhibition at 1000 µg/mL was over 13 mm.

Test system: SW-620
Test: Cytotoxicity against human SW620 cells assessed as growth inhibition at 10 uM after 48 hrs by SRB assay
Type: functional
Conditions: SW-620, 48 h, read-out: GI
How it was run: as §1

With `CCOC(=O)c1sc(NC(=O)Nc2ccccc2)nc1C` as the molecule, how does the inhibition of growth at 10 µM read?
Its inhibition of growth at 10 µM is 2.85%.

Test system: MCF7
Test: Cytotoxicity against human MCF7 cells assessed as growth inhibition at 10 uM after 48 hrs by SRB assay
Type: functional
Conditions: MCF7, 48 h, read-out: GI
How it was run: as §1

Which inhibition of growth at 10 µM does the source give for `CCOC(=O)c1sc(NC(=O)Nc2ccccc2)nc1C` here?
Its inhibition of growth at 10 µM is 7.17%.
